Structures can show the parent of a compound that is named as a salt.
How the values were obtained:
[1] = system: bovine brain tubulin; assay: Inhibition of tubulin assembly; type: biochemical; conditions: for IC50: read-out: Inhibition of tubulin assembly IC50 ± SD, 10 µM bovine brain tubulin, 0.4 mM GTP, 30 °C, 20 min
Method in brief: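 10 µM bovine brain tubulin in glutamate buffer was preincubated with varying test compound concentrations at 30 °C, then chilled to 0 °C. 0.4 mM GTP was added and the mixture rewarmed to 30 °C in a recording spectrophotometer. Assembly was followed as turbidity at 350 nm. IC50 is the concentration cutting assembly extent by 50% after 20 min.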

[2] = system: tubulin; assay: Inhibition of [3H]vinblastine binding to tubulin; parameters: species or system bovine; conditions: for Inhibition of binding of [3H]vinblastine, % inhibition ± SD: 10 µM tubulin, 10 µM radiolabeled ligand
Method in brief: (§1)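 Radioligand binding in 0.1 M MES (pH 6.9) with 0.5 mM MgCl2, 10 µM tubulin (1.0 mg/mL), 10 µM radiolabeled ligand and inhibitors at different concentrations. Ligands were mixed before tubulin was added, then incubated 15 min at around 20 °C. Duplicate aliquots were run through Sephadex G-50 superfine syringe columns equilibrated in 0.1 M MES-0.5 mM MgCl2 (pH 6.9). At least two experiments per condition.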

[3] = system: tubulin; assay: Inhibition of [3H]dolastatin 10 binding to tubulin; parameters: species or system bovine; conditions: for Inhibition of binding of [3H]dolastatin 10, % inhibition ± SD: 10 µM tubulin, 10 µM radiolabeled ligand
Method in brief: as §1

[4] = system: tubulin; assay: Inhibition of [3H]halichondrin B binding to tubulin; parameters: species or system bovine; conditions: for Inhibition of binding of [3H]halichondrin B, % inhibition ± SD: 10 µM tubulin, 10 µM radiolabeled ligand
Method in brief: as §1

[5] = system: HeLa; assay: Antiproliferative assay; type: cell-based; conditions: Homo sapiens, 72 h, read-out: In vitro cytotoxic activity IC50, HeLa
[6] = system: HT29; assay: Antiproliferative assay; type: cell-based; conditions: Homo sapiens, HT-29, 72 h, read-out: In vitro cytotoxic activity IC50, HT29
[7] = system: SEM cells; assay: Antiproliferative assay; type: cell-based; conditions: Homo sapiens, B-cell, 72 h, read-out: In vitro cytotoxic activity IC50, SEM
Method in brief: (§2)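 Cells from ATCC. Jurkat and SEM were grown in RPMI-1640, and HeLa and HT-29 in DMEM, each with 115 units/mL penicillin G, 115 µg/mL streptomycin and 10% FBS. 8 × 10³ cells/well were seeded 18 h ahead (37 °C, 5% CO2). The medium was then replaced with test compound at several concentrations (10 mM DMSO stock) for 72 h at 37 °C. MTT read-out was at 560 nm; IC50 is 50% proliferation inhibition.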

[8] = system: Jurkat; assay: Antiproliferative assay; type: cell-based; conditions: Homo sapiens, 72 h, read-out: In vitro cytotoxic activity IC50, Jurkat
Method in brief: as §2

[9] = system: HeLa, HT29, SEM, and Jurkat tumor cells; assay: Cytotoxicity on tumor cell panel; type: cell-based, human
Method in brief: as §2

| SMILES | Inhibition of tubulin assembly (in words) [1] | IC50 [1] [nM] | Inhibition of the binding of [3H]vinblastine (in words) [2] | Inhibition of binding of [3H]vinblastine, % inhibition ± SD ([2]; inhibitor 5 µM) [%] | Inhibition of binding of [3H]vinblastine, % inhibition ± SD ([2]; inhibitor 20 µM) [%] | Inhibition of the binding of [3H]dolastatin 10 (in words) [3] | Inhibition of binding of [3H]dolastatin 10, % inhibition ± SD ([3]; inhibitor 5 µM) [%] | Inhibition of binding of [3H]dolastatin 10, % inhibition ± SD ([3]; inhibitor 20 µM) [%] | Inhibition of the binding of [3H]halichondrin B (in words) [4] | Inhibition of binding of [3H]halichondrin B, % inhibition ± SD ([4]; inhibitor 5 µM) [%] | Inhibition of binding of [3H]halichondrin B, % inhibition ± SD ([4]; inhibitor 20 µM) [%] | IC50 [5] [nM] | IC50 [6] [nM] | IC50 [7] [nM] | IC50 [8] [nM] | Cytotoxic activity (in words) [9] |
| --- | --- | --- | --- | --- | --- | --- | --- | --- | --- | --- | --- | --- | --- | --- | --- | --- |
| CN[C@H](C(=O)N[C@H](C(=O)N(C)[C@H](/C=C(\C)C(=O)O)C(C)C)C(C)(C)C)C(C)(C)c1cn(C)c2ccccc12 [Compound 1, hemiasterlin] | active | 1300 ± 50 | active | 14 ± 4 | 66 ± 4 | active | 19 ± 7 | 89 ± 1 | active | 38 ± 4 | 92 ± 2 | – | – | – | – | – |
| CN[C@H](C(=O)N[C@H](C(=O)N(C)[C@H](/C=C(\C)C(=O)O)C(C)C)C(C)(C)C)C(C)(C)c1ccccc1 [Compound 2, taltobulin] | active | 1200 ± 10 | active | 29 ± 9 | 60 ± 2 | active | 0 ± 0 | 30 ± 1 | active | 38 ± 6 | 63 ± 1 | 0.2 ± 0.1 | 0.3 ± 0.1 | 0.1 ± 0.05 | 0.2 ± 0.5 | nanomolar IC50 values |
| CN[C@H](C(=O)N[C@H](C(=O)N(C)c1cccc(C(=O)O)c1)C(C)C)C(C)(C)c1ccccc1.O=C(O)C(F)(F)F [Compound 3, 3-((S)-N,3 Dimethyl-2-((S)-3-methyl-2-(methylamino)-3-phenylbutanamido)butanamido) benzoic acid trifluoroacetate] | – | > 20000 | – | – | 2 ± 1 | – | – | 7 ± 3 | – | – | 0 ± 0 | 4700 ± 500 | 1900 ± 500 | > 10000 | 150 ± 20 | – |
| CN[C@H](C(=O)N[C@H](C(=O)N(C)c1cc(C(=O)O)ccc1C)C(C)C)C(C)(C)c1ccccc1.O=C(O)C(F)(F)F [Compound 4, 3-((S)-N,3-Dimethyl-2-((S)-3-methyl-2-(methylamino)-3-phenylbutanamido)butanamido)-4-methylbenzoic acid trifluoroacetate] | – | > 20000 | – | – | 9 ± 1 | – | – | 0 ± 0 | – | – | 3 ± 1 | 5300 ± 600 | 2700 ± 200 | > 10000 | 290 ± 50 | – |
| CN[C@H](C(=O)N[C@H](C(=O)N(C)c1cc(C(=O)O)ccc1OC)C(C)C)C(C)(C)c1ccccc1.O=C(O)C(F)(F)F [Compound 5, 3-((S)-N,3-Dimethyl-2-((S)-3-methyl-2-(methylamino)-3-phenylbutanamido)butanamido)-4-methoxybenzoic acid trifluoroacetate] | – | > 20000 | – | – | 0 ± 0 | – | – | 8 ± 2 | – | – | 0 ± 0 | > 10000 | > 10000 | > 10000 | > 10000 | – |
| CN[C@H](C(=O)N[C@H](C(=O)N(C)[C@H](c1nc(C(=O)O)co1)C(C)C)C(C)C)C(C)(C)c1ccccc1 [Compound 8, 2-((S)-1-((S)-N,3-Dimethyl-2-((S)-3-methyl-2-(methylamino)-3-phenylbutanamido)butanamido)-2-methylpropyl)oxazole-4-carboxylic acid trifluoroacetate] | – | – | – | – | – | – | – | – | – | – | – | > 10000 | > 10000 | > 10000 | > 10000 | – |

— publication PMC4081462 (Molecular diversity, 2014)
